# High-throughput results (PubChem)
# TDP2 inh – human TDP2 enzyme inhibitors, primary screen, biochemical, epi absorbance, recombinant enzyme; Tyrosyl-DNA phosphodiesterase 2 (Homo sapiens), O95551; T5PNP hydrolysis, p-nitrophenol absorbance 415 nm; inhibition, % at 12.8 µM; 370,000 compounds, 0.34% hits;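 active means inhibition above the mean of all tested compounds plus 3 SD, set per campaign, cut at about 25% in these data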;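 further: 0% = DMSO with enzyme and 100% = buffer with substrate but no TDP2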
#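 Test system: human TDP2 enzyme; Input: 120 nM TDP2 per well; Buffer or medium: Mg2+-containing Tris-HCl buffer, pH 7.5; Reagent: 5 mM T5PNP; Dosing: 12.8 µM single point, 1% DMSO; Incubation: reaction 2 h, 37 °C; Detection: p-Nitrophenol epi absorbance; Read-out: % inhibition relative to enzyme-containing and enzyme-free wells; Replicates: single well per compound.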
# Rin1 Abl inh – inhibitors of Rin1-Abl protein binding, primary screen, biochemical, TR-FRET. inhibition, % at 7.35 µM. 360,000 compounds, 0.4% hits. Tyrosine-protein kinase ABL1 (Homo sapiens) + Ras and Rab interactor 1 (Homo sapiens), …. AID 588664, 2011; in the data active means inhibition above about 5%, passing the limit was not always enough
# Target sequence (P00519 whole entry, looked up): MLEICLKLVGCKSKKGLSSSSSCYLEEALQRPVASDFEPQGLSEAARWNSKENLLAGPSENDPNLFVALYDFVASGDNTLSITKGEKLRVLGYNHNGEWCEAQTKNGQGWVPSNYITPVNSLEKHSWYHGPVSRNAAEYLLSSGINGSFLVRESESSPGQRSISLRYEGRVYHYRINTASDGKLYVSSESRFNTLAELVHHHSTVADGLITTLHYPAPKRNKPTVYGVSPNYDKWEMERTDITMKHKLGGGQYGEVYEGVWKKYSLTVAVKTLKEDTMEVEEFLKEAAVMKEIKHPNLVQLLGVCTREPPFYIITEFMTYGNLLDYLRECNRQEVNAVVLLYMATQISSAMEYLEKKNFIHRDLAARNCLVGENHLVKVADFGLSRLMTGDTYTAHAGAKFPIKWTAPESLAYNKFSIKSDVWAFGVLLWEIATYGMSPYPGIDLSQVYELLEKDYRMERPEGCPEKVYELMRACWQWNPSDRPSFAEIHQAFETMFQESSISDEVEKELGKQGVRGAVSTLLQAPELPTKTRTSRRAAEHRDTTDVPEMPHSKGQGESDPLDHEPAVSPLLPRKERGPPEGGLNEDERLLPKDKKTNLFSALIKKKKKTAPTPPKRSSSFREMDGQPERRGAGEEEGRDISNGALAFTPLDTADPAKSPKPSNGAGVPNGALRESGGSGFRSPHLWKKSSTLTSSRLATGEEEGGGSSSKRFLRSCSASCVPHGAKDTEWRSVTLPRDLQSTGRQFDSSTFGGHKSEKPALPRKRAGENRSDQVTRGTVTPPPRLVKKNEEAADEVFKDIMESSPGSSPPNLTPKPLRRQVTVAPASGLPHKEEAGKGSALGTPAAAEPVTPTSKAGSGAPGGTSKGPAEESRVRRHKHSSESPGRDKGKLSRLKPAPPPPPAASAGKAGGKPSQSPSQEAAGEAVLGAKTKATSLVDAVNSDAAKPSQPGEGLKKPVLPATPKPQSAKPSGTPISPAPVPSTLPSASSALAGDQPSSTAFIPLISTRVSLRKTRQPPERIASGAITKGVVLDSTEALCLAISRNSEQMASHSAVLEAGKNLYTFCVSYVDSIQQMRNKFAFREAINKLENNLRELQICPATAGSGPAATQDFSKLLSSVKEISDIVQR
# Target sequence (Q13671 whole entry, looked up): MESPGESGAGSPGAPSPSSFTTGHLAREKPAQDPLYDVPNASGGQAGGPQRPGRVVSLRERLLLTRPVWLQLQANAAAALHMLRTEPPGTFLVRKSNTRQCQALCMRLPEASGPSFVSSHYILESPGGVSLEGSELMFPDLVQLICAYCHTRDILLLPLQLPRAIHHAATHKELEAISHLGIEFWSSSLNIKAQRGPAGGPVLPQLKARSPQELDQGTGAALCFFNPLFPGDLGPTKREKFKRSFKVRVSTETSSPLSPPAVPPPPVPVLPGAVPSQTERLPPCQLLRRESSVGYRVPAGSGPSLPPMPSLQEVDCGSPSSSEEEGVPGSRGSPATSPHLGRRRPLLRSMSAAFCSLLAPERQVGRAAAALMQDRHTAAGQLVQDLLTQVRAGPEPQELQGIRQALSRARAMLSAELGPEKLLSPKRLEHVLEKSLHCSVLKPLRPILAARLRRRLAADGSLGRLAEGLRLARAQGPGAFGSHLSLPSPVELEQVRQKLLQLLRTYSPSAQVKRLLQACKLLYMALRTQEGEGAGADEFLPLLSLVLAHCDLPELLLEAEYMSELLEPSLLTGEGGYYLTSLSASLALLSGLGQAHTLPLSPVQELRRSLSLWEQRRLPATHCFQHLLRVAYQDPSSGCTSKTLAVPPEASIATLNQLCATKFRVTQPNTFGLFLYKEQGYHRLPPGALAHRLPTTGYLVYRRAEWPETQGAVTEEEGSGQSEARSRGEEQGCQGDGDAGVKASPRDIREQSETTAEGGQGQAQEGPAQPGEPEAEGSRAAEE
# LEDGF integ inh – blockers of LEDGF/p75-dependent integrase strand transfer – biochemical, TR-FRET, high throughput, primary screen | HIV-1 integrase (with human LEDGF/p75) | inhibition, % at 3.7 µM | TR-FRET IN-LEDGF/p75 DNA integration, Eu/Cy5 | 370,000 compounds, 0.64% hits;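 active means inhibition above the screen-wide mean plus 3 SD, cut at about 13% in these data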;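 further: signal is the Cy5 over europium emission ratio at 671 and 618 nm; 0% = plate median of compound wells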
# MBD2 inh – inhibitors of MBD2 binding to methylated DNA, primary screen, biochemical, TR-FRET, DNA-binding domain, human. Methyl-CpG-binding domain protein 2 (Homo sapiens), Q9UBB5. MBD2 binding to methylated oligonucleotide. inhibition, % at 4.4 µM. 370,000 compounds, 0.31% hits; in the data active means inhibition above about 13%
# UHRF1 binding – UHRF1 methylated DNA binding inhibitors, primary screen, counter-screen for MBD2 inhibitor project, biochemical, TR-FRET, human UHRF1, single concentration; E3 ubiquitin-protein ligase UHRF1 (Homo sapiens), Q96T88; UHRF1 binding to methylated oligo; inhibition, % at 4.4 µM; 370,000 compounds, 0.75% hits; AID 687016, 2013; in the data active means inhibition above about 21%;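 further: UHRF1 SRA domain binding a hemimethylated CpG hairpin DNA probe; 0% = median of test compound wells and 100% = reference inhibitor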
# TDP2 confirm – human TDP2 enzyme inhibitors, retest, confirmation, biochemical, epi absorbance, recombinant enzyme | shares compounds with TDP2 inh | absorbance read-out | inhibition, % at 12.8 µM | 1,100 compounds, 22% hits | AID 743263, 2014; in the data active means inhibition above about 25%;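 further: 0% = vehicle with enzyme and 100% = no enzyme buffer only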
# * marks the source's active call; other numbers are inactive results; x = not tested or not shown. Rows were chosen to be rich in hits. Some 1.9% of all compounds tested hit in one or more screens of this group.
SMILES,TDP2 inh,Rin1 Abl inh,LEDGF integ inh,MBD2 inh,UHRF1 binding,TDP2 confirm
CCCOc1ccc(N)cc1N,29.5*,-1.9,37.6*,-7.9,5.9,21.8
CC(C)COCc1ccc(O)c2ncccc12,3.6,5.8,-2.1,-2.0,13.9,x
CC(C)C[C@@H](CN)NC(=O)c1nc[nH]c1C(=O)N[C@@H](Cc1ccccc1)C(=O)CNC[C@H](C)NC(=O)c1nc[nH]c1C(=O)N[C@@H](C)C(=O)O,10.2,1.1,-3.3,-1.9,1.7,x
O=C(Nc1ccccc1Cl)O[C@@H]1CC[C@@]23CCCN2C(=O)CCC[C@H]3C1,3.5,x,-0.4,-5.4,2.1,x
Cc1ccc(CNc2ncc(-c3ccccc3)n2C)o1,11.8,2.2,1.7,-5.6,-1.7,x
CC1(C)C=C2C(=NN(c3ccccc3)C(N)=C2C#N)CO1,47.4*,-3.0,-4.3,-1.6,-3.7,52.6*
COc1ccc(CNC(=O)CCSCc2ccccc2Cl)c(OC)c1,10.7,-2.0,2.2,0.0,-0.9,x
CCN(CC)C(=O)Cn1c2ccccc2c2nc3n(c(=O)c21)CCS3,-8.5,x,2.1,-2.3,0.6,x
N#Cc1ccc(OCc2ccc(C(=O)O)o2)cc1,25.6*,3.7,-3.0,-3.0,-0.6,1.6
Cc1cccc(NC(=O)C(Cc2ccccc2)c2nn[nH]n2)c1C (configuration not stated),27.9*,-0.8,-0.3,2.9,1.6,2.0
COc1ccc(/C=C/C(=O)NC2CCN(Cc3ccccc3)CC2)cc1OC,27.9*,-2.2,1.3,0.4,-3.9,-8.4
O=C1N(CC[C@@H](O)c2ccccc2)CCC12CCC(c1ccccc1)CC2 (some centres not stated),-10.9,x,-0.3,-0.3,2.7,x
Cc1cccc(C)c1OCc1cc(C(=O)N2CCC[C@H]2C(N)=O)no1,2.1,1.1,1.9,-4.9,-1.7,x
O=C(Nc1ccc(NC(=O)c2ccco2)cc1)c1ccco1,28.4*,-0.4,3.9,-1.1,1.0,8.8
N/C(=N\N=Cc1ccc2c(c1)OCO2)NN=Cc1ccc2c(c1)OCO2,44.0*,3.7,43.0*,-5.2,2.2,-6.8
Cc1ccc(NC2=C(NC(=O)c3ccccc3)C(=O)c3ccccc3C2=O)cc1Cl,29.3*,-9.2,3.7,-7.1,-3.6,16.8
CCNc1nc(N)c([N+](=O)[O-])c(Nc2cccc(Cl)c2)n1,4.4,x,-2.0,-4.6,-0.3,x
O=CN1CCN(C(=O)C2CCN(c3ncnc4c3sc3cccc(F)c34)CC2)CC1,-7.3,x,0.0,-4.8,-2.0,x
CC1=C(C(=O)OCC(C)C)C2(O)C(=O)c3ccccc3C2(O)N1 (configuration not stated),46.7*,1.7,-0.9,-8.1,-6.8,19.9
CC1=NN(c2ccccc2)C(=O)C1C(=O)C(=O)Nc1ccc(F)cc1 (configuration not stated),32.4*,0.8,0.6,-4.2,2.6,6.6
Cc1[nH]n(-c2ccccc2)c(=O)c1/C=N/N1CCOCC1,16.7,2.7,1.9,-6.2,-7.4,x
COC(=O)[C@]12C[C@H](CC(=O)NCc3cccc4ccccc34)C(=O)N(Cc3cccc4ccccc34)C1=C[C@H](COCc1ccccc1)O[C@@H]2C,-0.7,x,4.1,2.7,-2.3,x
CCOC(=O)C1CCN(c2cc3c(cc2NC(=O)c2ccccc2Br)n(C)c(=O)n3C)CC1,25.8*,1.3,1.5,4.6,-1.0,-0.5
O=C(CN1CCCC1)Nc1ccc2c(c1)CCC2,27.8*,-3.9,0.9,0.4,6.0,0.9
O=C(Cc1ccccc1Cl)NCCN1C(=O)C2C3C=CC(C3)C2C1=O (configuration not stated),-11.2,x,4.7,6.7,-1.7,x
SMILES,TDP2 inh,Rin1 Abl inh,LEDGF integ inh,MBD2 inh,UHRF1 binding,TDP2 confirm
Cc1ccc(C)c(S(=O)(=O)Nc2ccc(O)c3ccccc23)c1,42.2*,1.3,8.3,-17.0,-0.5,15.1
CCOC(=O)CSC1=NC(=O)/C(=C/c2ccc(Br)cc2)S1,24.8*,-1.8,4.2,0.2,-0.3,4.4
CCC(C)(C)C(=O)N1CCC(C(=O)NC2CCCc3ccccc32)CC1 (configuration not stated),6.7,x,2.2,5.7,-0.5,x
COc1cc(C(C)=O)ccc1OCC(O)CN1CCN(c2ccccn2)CC1 (configuration not stated),26.3*,-1.8,-0.9,-0.3,-2.4,-1.1
CCNC(=S)NS(=O)(=O)c1ccc(Cl)cc1,36.6*,2.2,1.4,1.6,5.3,2.6
CN1CCN(CC(=O)Nc2ccc(S(=O)(=O)N(C)C)cc2)CC1,33.5*,2.2,7.8,9.6,21.7*,9.7
CCOc1ccc2nc(SCC(=O)NCC3CCCO3)c(C#N)cc2c1 (configuration not stated),27.4*,-2.1,3.1,2.9,7.3,-2.2
O=[N+]([O-])c1ccc(Oc2ccc(-c3nnco3)cc2)c(Cl)c1,46.5*,2.1,3.8,-1.4,-0.1,4.0
O=C(NC1CCN(Cc2ccccc2)CC1)c1ccccc1OCc1ccccc1,-15.0,2.0,5.6,0.9,-2.6,x
Cc1cccc(C(=O)NNC(=O)c2cccc(C)c2)c1,11.8,-2.4,2.4,-0.8,3.9,x
Cc1ccccc1S(=O)Cc1ccc(C(=O)N2CCN(C(=O)c3ccco3)CC2)o1 (configuration not stated),39.3*,1.6,-1.0,0.9,0.7,-3.1
COc1ccc(/C=C2/C(=O)N(Cc3ccccc3)N=C2C)cc1,70.8*,0.1,3.8,-9.4,1.1,14.1
C=CCOC(=O)C1=C(C)NC2(O)c3ccccc3C(=O)C12O (configuration not stated),43.4*,1.5,2.2,-9.2,-6.7,22.4
CCNc1ccc(Br)cc(C(=O)/C=C/c2ccccc2Cl)c1=O,7.6,-0.2,12.5,-1.9,0.4,x
N#CCS(=O)(=O)c1cccc[n+]1[O-],9.0,x,1.2,4.8,-0.7,x
CC(C)CN(CC(C)C)C(=O)c1ccc2c(c1)NC(=O)C(C)(C)O2,0.0,x,-3.1,-0.3,1.8,x
O=c1cc(-c2ccc(Br)cc2)[nH][nH]1,51.0*,3.3,5.1,-0.3,1.9,10.2
CCOC(=O)C1(CCc2ccccc2)CCN(C(=O)C(C)n2cncn2)CC1 (configuration not stated),-10.8,-0.4,-3.5,-2.1,3.2,x
CC(NC(=O)C(C)N1CCN(Cc2ccccc2)CC1)c1ccccc1 (configuration not stated),24.5*,2.2,0.7,-4.7,0.6,-3.2
